Measurements taken from ChEMBL document CHEMBL1141865, “Discovery of 4-heteroarylbicyclo[2.2.2]octyltriazoles as potent and selective inhibitors of 11beta-HSD1: novel therapeutic agents for the treatment of metabolic syndrome” (Bioorg Med Chem Lett, 2005).
Blank lines part the entries; values can stand above or below the molecule they belong to.

What was measured:
[1] = target: T1, 11-beta-hydroxysteroid dehydrogenase 1 (Homo sapiens, UniProt P28845); test: Inhibitory activity against human 11beta-HSD1
Target sequence in this assay (P28845 whole entry): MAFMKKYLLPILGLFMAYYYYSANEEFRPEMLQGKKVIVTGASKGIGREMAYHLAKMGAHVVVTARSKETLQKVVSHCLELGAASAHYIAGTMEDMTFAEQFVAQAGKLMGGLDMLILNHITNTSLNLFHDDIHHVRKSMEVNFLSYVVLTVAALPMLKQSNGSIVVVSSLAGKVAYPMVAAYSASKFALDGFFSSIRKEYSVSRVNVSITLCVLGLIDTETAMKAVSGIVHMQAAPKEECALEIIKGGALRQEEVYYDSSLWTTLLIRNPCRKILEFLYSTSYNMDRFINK

[2] = target: 11-beta-hydroxysteroid dehydrogenase 1 (Mus musculus, UniProt P50172); test: Inhibitory activity against mouse 11beta-HSD1
Sequence of 11-beta-hydroxysteroid dehydrogenase 1 (Mus musculus, UniProt P50172) (P50172 whole entry): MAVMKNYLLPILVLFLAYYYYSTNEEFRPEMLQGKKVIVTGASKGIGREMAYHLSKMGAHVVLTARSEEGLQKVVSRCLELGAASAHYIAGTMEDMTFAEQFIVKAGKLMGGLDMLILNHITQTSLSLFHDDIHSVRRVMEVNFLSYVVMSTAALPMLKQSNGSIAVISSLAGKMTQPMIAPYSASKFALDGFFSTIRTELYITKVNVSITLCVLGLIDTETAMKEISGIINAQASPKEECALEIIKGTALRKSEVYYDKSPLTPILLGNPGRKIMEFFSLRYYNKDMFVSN

[3] = target: T2, 11-beta-hydroxysteroid dehydrogenase type 2 (Homo sapiens, UniProt P80365); test: Inhibitory activity against human 11beta-HSD2
T2 sequence (P80365 whole entry): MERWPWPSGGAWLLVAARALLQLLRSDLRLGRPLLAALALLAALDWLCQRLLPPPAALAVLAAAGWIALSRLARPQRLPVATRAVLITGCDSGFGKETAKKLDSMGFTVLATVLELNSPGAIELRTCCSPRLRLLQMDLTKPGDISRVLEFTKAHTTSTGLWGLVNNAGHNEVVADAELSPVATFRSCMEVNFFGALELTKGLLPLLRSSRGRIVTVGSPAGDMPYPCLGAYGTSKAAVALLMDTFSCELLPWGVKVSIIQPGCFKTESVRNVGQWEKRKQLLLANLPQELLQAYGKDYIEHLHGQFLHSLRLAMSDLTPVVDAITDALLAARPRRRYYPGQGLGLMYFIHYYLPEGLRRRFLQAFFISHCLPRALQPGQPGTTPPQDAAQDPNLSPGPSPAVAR

[4] = target: T3, 11-beta-hydroxysteroid dehydrogenase type 2 (Mus musculus, UniProt P51661); test: Inhibitory activity against mouse 11beta-HSD2
T3 sequence (P51661 whole entry): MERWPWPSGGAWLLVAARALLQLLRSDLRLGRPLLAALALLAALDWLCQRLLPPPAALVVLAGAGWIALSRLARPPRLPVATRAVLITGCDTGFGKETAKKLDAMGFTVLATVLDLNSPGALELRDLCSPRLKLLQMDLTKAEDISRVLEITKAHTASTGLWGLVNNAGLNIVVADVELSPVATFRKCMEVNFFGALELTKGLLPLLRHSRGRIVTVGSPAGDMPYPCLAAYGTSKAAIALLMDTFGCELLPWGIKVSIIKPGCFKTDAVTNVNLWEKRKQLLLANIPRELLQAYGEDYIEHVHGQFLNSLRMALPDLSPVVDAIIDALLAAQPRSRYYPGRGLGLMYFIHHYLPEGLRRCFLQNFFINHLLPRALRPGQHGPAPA

[5] = target: T1, 11-beta-hydroxysteroid dehydrogenase 1; test: In vivo inhibition of 11beta-HSD1 at 1 h (10 mg/kg, po) assessed by extent of cortisone to cortisol conversion; format: functional, organism-based
Method in brief: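 Oral dosing at 10 mg/kg, followed by exogenous [3H]cortisone as the 11β-HSD1 substrate. In vivo enzyme activity is read out as the extent of conversion to [3H]cortisol, reported as % inhibition.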
Target sequence in this assay (P28845 whole entry, looked up): as the sequence (P28845 whole entry) above

[6] = Oral bioavailability in mouse; format: ADME, organism-based; details: in vivo
Mus musculus [7] = species on record: Mus musculus; test: (§1) Plasma clearance in mouse; format: ADME, organism-based; details: in vivo
[8] = Plasma clearance in rat; format: ADME, organism-based
[9] = plasma clearance in dog; format: ADME, organism-based, Canis lupus familiaris
[10] = Half life in mouse; format: ADME, organism-based; details: in vivo
[11] = Half life in rat; format: ADME, organism-based; details: in vivo
[12] = Half life in dog; format: ADME, organism-based, Canis lupus familiaris; details: in vivo
[13] = Oral bioavailability in rat; format: ADME, organism-based; details: in vivo
[14] = Oral bioavailability in dog; format: ADME, organism-based, Canis lupus familiaris; details: in vivo
Rattus norvegicus = species on record: Rattus norvegicus; test: AUC in rat; format: ADME, organism-based, Plasma; details: in vivo
Canis familiaris = species on record: Canis familiaris; test: AUC in dog; format: ADME, organism-based, Canis lupus familiaris, Plasma; details: in vivo
[15] = as §1; format: ADME, organism-based; details: plasma
Mus musculus [16] = species on record: Mus musculus; test: AUC in mouse; format: ADME, organism-based, Plasma; details: in vivo
[17] = target: T4, 11-beta-hydroxysteroid dehydrogenase type 2 (Homo sapiens) (UniProt P80365); test: Inhibitory activity against human 11beta-HSD2 at 4 uM
T4 sequence (whole entry): T2 sequence (P80365 whole entry)

IC50 [2]: < 1 nM
Structure (SMILES): Cn1c(-c2ccccc2C(F)(F)F)nnc1C12CCC(c3nc(-c4ccc(C(O)C(F)(F)F)cc4)no3)(CC1)CC2 (stereo not given)

IC50 [2]: 4.5 nM
Structure (SMILES): COc1ccc(-c2noc(C34CCC(c5nnc(-c6ccccc6C(F)(F)F)n5C)(CC3)CC4)n2)cn1

clearance [8]: 5.39 mL/min/kg
clearance [9]: 3.51 mL/min/kg
half-life [10]: 17.7 h
half-life [11]: 5.1 h
half-life [12]: 9.87 h
bioavailability [6]: 58%
bioavailability [13]: 83%
bioavailability [14]: 100%
IC50 [2]: 1.9 nM
AUC (Rattus norvegicus): 6.2 uMh
AUC (Canis familiaris): 9.55 uMh
clearance [15]: 5.88 mL/min/kg
AUC (Mus musculus [16]): 5.7 uMh
Structure (SMILES): Cn1c(-c2ccccc2C(F)(F)F)nnc1C12CCC(c3nc(-c4ccc(F)cc4)no3)(CC1)CC2

IC50 [2]: 22 nM
Structure (SMILES): Cn1c(-c2ccccc2C(F)(F)F)nnc1C12CCC(c3nc(-c4ccc(=O)n(C)c4)no3)(CC1)CC2

IC50 [2]: 1.8 nM
Structure (SMILES): Cn1c(-c2ccccc2C(F)(F)F)nnc1C12CCC(c3nc(-c4ccc(S(C)(=O)=O)cc4)no3)(CC1)CC2

IC50 [2]: 2 nM
Structure (SMILES): Cn1c(-c2ccccc2C(F)(F)F)nnc1C12CCC(c3nc(-c4ccc(Cl)cc4)no3)(CC1)CC2

IC50 [2]: < 0.98 nM
Structure (SMILES): Cn1c(-c2ccccc2C(F)(F)F)nnc1C12CCC(c3nc(-c4ccc(S(=O)(=O)C(F)(F)F)cc4)no3)(CC1)CC2

Second part, the molecule before the results:

Structure (SMILES): COC(=O)C12CCC(c3nnc4n3CCCCCC4)(CC1)CC2
IC50 [1]: 110 nM
IC50 [2]: 68 nM
IC50 [3]: > 4000 nM
IC50 [4]: > 4000 nM

Structure (SMILES): CCCCCC12CCC(c3nnc4n3CCCCCC4)(CC1)CC2
inhibition [5]: 74%
bioavailability [6]: 6%
IC50 [1]: 5 nM
IC50 [2]: 3 nM
IC50 [3]: 183 nM
IC50 [4]: 2100 nM
CL (Mus musculus [7]): 14.1 mL/min/kg

Structure (SMILES): COc1cc(O)ccc1-c1nnc(C23CCC(c4nc(-c5ccc(F)cc5)no4)(CC2)CC3)n1C
IC50 [2]: 2.3 nM

Structure (SMILES): COc1ccc(-c2nnc(C34CCC(c5nc(-c6ccc(F)cc6)no5)(CC3)CC4)n2C)c(Cl)c1
IC50 [2]: 12 nM

Structure (SMILES): Cc1noc(C23CCC(c4nnc5n4CCCCCC5)(CC2)CC3)n1
IC50 [1]: 289 nM
IC50 [2]: 136 nM
IC50 [3]: > 4000 nM
IC50 [4]: > 4000 nM

Structure (SMILES): Cn1c(-c2ccccc2S(C)(=O)=O)nnc1C12CCC(c3nc(-c4ccc(F)cc4)no3)(CC1)CC2
IC50 [2]: 29 nM

Structure (SMILES): CCCCCC12CCC(c3nnc(-c4ccccc4C(F)(F)F)n3C)(CC1)CC2
inhibition [5]: 99%
bioavailability [6]: 21%
IC50 [1]: 2 nM
IC50 [2]: 3 nM
clearance [15]: 273 mL/min/kg

Structure (SMILES): Cn1c(-c2ccccc2OC(F)F)nnc1C12CCC(c3nc(-c4ccc(F)cc4)no3)(CC1)CC2
IC50 [2]: 5.2 nM

Structure (SMILES): Clc1ccc(-c2noc(C34CCC(c5nnc6n5CCCCCC6)(CC3)CC4)n2)cc1
IC50 [2]: 17 nM
IC50 [4]: 4000 nM

Structure (SMILES): Cn1c(-c2ccccc2Cl)nnc1C12CCC(c3nc(-c4ccc(F)cc4)no3)(CC1)CC2
IC50 [2]: 3.2 nM

Structure (SMILES): Cn1c(-c2ccccc2C(F)(F)F)nnc1C12CCC(c3nnc(-c4ccc(F)cc4)o3)(CC1)CC2
IC50 [2]: 5 nM

Structure (SMILES): Cn1c(-c2ccccc2C(F)(F)F)nnc1C12CCC(c3nc(-c4ccc(F)cc4)c[nH]3)(CC1)CC2
IC50 [2]: 2.4 nM

Structure (SMILES): Cn1c(-c2ccccc2C(F)(F)F)nnc1C12CCC(c3noc(-c4ccc(F)cc4)n3)(CC1)CC2
IC50 [2]: < 1 nM

Structure (SMILES): C1CCCn2c(nnc2C23CCC(c4nc(CC5CC5)no4)(CC2)CC3)CC1
inhibition [17]: 61%
IC50 [1]: 170 nM
IC50 [2]: < 3.9 nM
IC50 [4]: > 4000 nM

Structure (SMILES): Cn1c(-c2ccccc2C(F)(F)F)nnc1C12CCC(c3nc(-c4cccc(S(C)(=O)=O)c4)no3)(CC1)CC2
IC50 [2]: 9.5 nM

Structure (SMILES): Cn1c(-c2ccccc2C(F)(F)F)nnc1C12CCC(c3n[nH]c(-c4ccc(F)cc4)n3)(CC1)CC2
IC50 [2]: 1.6 nM
